Assay results reported in PMC10839871 (Heliyon, 2024).
Like-named read-outs stand apart in the source and are kept apart here.

Key:
[1] = target: Porcine pancreatic elastase (Sus scrofa, UniProt P00772); experiment: Anti-elastase activity; format: biochemical
Procedure, shortened: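 Porcine pancreatic elastase stock at 3.33 mg/mL in sterile water. Test sample (3–0.046 mg/mL), Tris–HCl buffer (pH 8) and enzyme pre-incubated 15 min. N-succinyl-Ala-Ala-Ala-p-nitroanilide substrate (1.6 mM solution) added, then 20 min at 37 °C. A400 read immediately. Inhibition % from blank-corrected sample versus buffer+enzyme absorbance. EGCG positive control. Run in triplicate, mean ± SD.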

[2] = DPPH free radical scavenging assay
[3] = Ferric reducing antioxidant power
Pseudomonas aeruginosa = experiment: MIC / bacterial growth, broth microdilution; format: cell-based; details: standard antibiotic
Procedure, shortened: (§1)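 Ampicillin (10 to 0.078125 mg/mL) as reference in Mueller–Hinton broth microdilution. Wells inoculated with fresh overnight suspension adjusted to OD600 0.6; uninoculated and drug-free growth controls included. Incubated 18 h at 37 °C, aerobic, shaking at 150 rpm. Growth checked visually and spectrophotometrically. MIC taken as lowest concentration preventing visible growth. Triplicate.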

Staphylococcus aureus = experiment: MIC / bacterial growth, broth microdilution; format: cell-based; details: standard antibiotic
Procedure, shortened: as §1

Enterococcus faecalis = experiment: MIC / bacterial growth, broth microdilution; format: cell-based; details: standard antibiotic
Procedure, shortened: as §1

[4] = ref 27 (Djouahri et al., 2015); cited from earlier work

Sequence of Porcine pancreatic elastase (P00772 27-266): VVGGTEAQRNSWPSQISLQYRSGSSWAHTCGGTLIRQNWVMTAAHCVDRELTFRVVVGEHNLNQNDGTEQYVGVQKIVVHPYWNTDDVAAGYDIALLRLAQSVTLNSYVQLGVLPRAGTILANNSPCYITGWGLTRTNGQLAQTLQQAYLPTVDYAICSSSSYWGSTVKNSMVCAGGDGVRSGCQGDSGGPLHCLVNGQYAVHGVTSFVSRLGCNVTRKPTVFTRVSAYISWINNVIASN

In the case of `O=C(O[C@@H]1Cc2c(O)cc(O)cc2O[C@@H]1c1cc(O)c(O)c(O)c1)c1cc(O)c(O)c(O)c1` [EGCG, epigallocatechin gallate], the “Elastase IC50” value [1] is reported as 92.00 ± 3.1 µg/mL.
For `O=c1c(O)c(-c2ccc(O)c(O)c2)oc2cc(O)cc(O)c12` [Quercetin], the “DPPH IC50” value [2] was 5.36 ± 0.25 µg/mL and the FRAP [3] was 16.60 ± 0.64 mM of FeSO4/g Extract.
For `CC1(C)S[C@@H]2[C@H](NC(=O)[C@H](N)c3ccccc3)C(=O)N2[C@H]1C(=O)O` [ampicillin], the “Concentration that completely inhibited the bacterial growth” value (Pseudomonas aeruginosa) was 0.3125 mg/mL, the “Concentration that completely inhibited the bacterial growth” value (Staphylococcus aureus) was 0.3125 mg/mL and the “Concentration that completely inhibited the bacterial growth” value (Enterococcus faecalis) was 0.3125 mg/mL.
In the case of `COc1ccc(O)c(C(C)(C)C)c1` [BHA], the “DPPH IC50” value [4] is listed as 24.73 ± 0.11 µg/mL.
In the case of `Cc1cc(C(C)(C)C)c(O)c(C(C)(C)C)c1` [BHT], the “DPPH IC50” value [4] is listed as 33.89 ± 0.16 µg/mL.
In the case of `O=C1O[C@H]([C@@H](O)CO)C(O)=C1O` [Ascorbic acid], the “ABTS IC50” value (ABTS assay) is reported as 21.7 ± 0.29 µg/mL.
